Data set [1] deals with K562. In words: Induction of mitochondrial membrane depolarization in human K562 cells at 20 nM after 48 hrs by JC-1 probe based flow cytometry (reference value: 0.6%). In kind it is functional. An outline of the steps:
(§1)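 K562 cells treated at 0, 5, 10 or 20 nM for 48 h. Mitochondrial membrane potential measured with JC-1 probe and the percentage of cells with collapsed potential recorded.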

Data set [2] deals with HCT-8. The experiment in a line: Antiproliferative activity against human HCT8 cells after 72 hrs by MTT assay. In kind it is functional, cell-based. The conditions noted are these: HCT-8, 72 h. An outline of the steps: (§2)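 MTT viability read-out after 72 h continuous exposure to test compounds. Performed in triplicate and reported as IC50, means ± SD, n = 3.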
(In general: Formazan colour is commonly taken as a measure of viable cells.)

The test system of data set [3] is K562. In words: Induction of apoptosis in human K562 cells assessed as late apoptotic cells at 10 nM after 48 hrs by Annexin V-APC/7-AAD staining based flow cytometry (reference value: 5.7%). In kind it is functional. (In flow cytometry, cells or beads pass a laser one at a time.)
The species named for data set [4] is Sus scrofa. In words: Inhibition of [3H]colchicine binding to biotinylated porcine tubulin at 1 uM after 2 hrs by scintillation proximity assay. (Scintillation proximity formats need no separation of bound from free tracer.)
The subject of data set [5] is K562. The experiment in a line: Induction of mitochondrial membrane depolarization in human K562 cells at 10 nM after 48 hrs by JC-1 probe based flow cytometry (reference value: 0.6%). The format is functional. The essentials: as §1
For data set [6], the system named is K562. The experiment in a line: Induction of apoptosis in human K562 cells assessed as early apoptotic cells at 10 nM after 48 hrs by Annexin V-APC/7-AAD staining based flow cytometry (reference value: 5.7%). In kind it is functional.
Data set [7] has as its system K562. In words: Cell cycle arrest in human K562 cells assessed as accumulation at G2/M phase at 5 nM after 48 hrs by propidium iodide staining based flow cytometry. In kind it is functional. An outline of the steps: (§3)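 K562 cells treated at 5, 10 or 20 nM for 48 h. Stained with propidium iodide and DNA content analysed for the fraction in G2/M.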
Data set [8] relates to K562. In words: Induction of apoptosis in human K562 cells assessed as early apoptotic cells at 20 nM after 48 hrs by Annexin V-APC/7-AAD staining based flow cytometry (reference value: 5.7%). The format is functional.
Data set [9] has as its system H22. The experiment in a line: Antitumor activity against […] cells xenografted in ICR mouse assessed as reduction in tumor weight at 30 mg/kg, iv qd for 21 consecutive days. The format is functional. More on the design: scale not given: the % may be the effect or the level left. An outline of the steps: (§4)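 H22 cells inoculated subcutaneously into the right flank of mice. Dosing i.v. at 15 or 30 mg/kg per day, or paclitaxel 8 mg/kg every 2 days, for 21 days. Tumor size and body weight recorded every 2 days. Tumor weight compared with vehicle at day 21.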

Data set [10] relates to K562. The experiment in a line: Induction of mitochondrial membrane depolarization in human K562 cells at 5 nM after 48 hrs by JC-1 probe based flow cytometry (reference value: 0.6%). The format is functional. The essentials:
as §1

The subject of data set [11] is K562. The experiment in a line: Antiproliferative activity against human K562 cells after 72 hrs by MTT assay. In kind it is functional, cell-based. The conditions noted are these: K562, 72 h. An outline of the steps:
as §2

Data set [12] has as its system L02. The experiment in a line: Cytotoxicity against human LO2 cells after 72 hrs by MTT assay. In kind it is cell-based. The note with it: L02, 72 h. An outline of the steps: as §2
Data set [13] deals with K562. The experiment in a line: Induction of apoptosis in human K562 cells after 48 hrs by Annexin V-APC/7-AAD staining based flow cytometry. The format is functional, cell-based.
The test system of data set [14] is Mus musculus. The experiment in a line: Toxicity in ICR mouse xenografted with […] cells assessed as decrease in body weight up to 30 mg/kg, iv qd for 21 consecutive days measured every 2 days. The conditions noted are these: in vivo, 48 h. The format is organism-based. An outline of the steps: as §4
Data set [15] can be described thus: Inhibition of porcine brain tubulin polymerization after 30 mins by spectrophotometric method. Also noted: species or system Sus scrofa.
Data set [16] has as its system HepG2. The experiment in a line: Antiproliferative activity against human HepG2 cells after 72 hrs by MTT assay. In kind it is functional, cell-based. The note with it: HepG2, 72 h. The essentials: as §2
Data set [17] is filed under the species Sus scrofa. In words: Inhibition of [3H]colchicine binding to biotinylated porcine tubulin at 5 uM after 2 hrs by scintillation proximity assay.
In data set [18] the test system is K562. The experiment in a line: Induction of apoptosis in human K562 cells assessed as early apoptotic cells at 5 nM after 48 hrs by Annexin V-APC/7-AAD staining based flow cytometry (reference value: 5.7%). In kind it is functional.
Data set [19] has as its system KB. The experiment in a line: Antiproliferative activity against human KB cells after 72 hrs by MTT assay. The format is functional, cell-based. An outline of the steps: as §2
Data set [20] has as its system K562. In words: Induction of microtubule network disruption in human K562 cells after 24 hrs by DAPI staining based immunofluorescence assay. The format is functional, cell-based. The essentials:
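K562 cells exposed at 5, 10 or 20 nM for 24 h. Microtubule network visualized by immunofluorescence against untreated cells.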

In data set [21] the test system is K562. In words: Cell cycle arrest in human K562 cells assessed as accumulation at G2/M phase at 20 nM after 48 hrs by propidium iodide staining based flow cytometry. In kind it is functional. An outline of the steps:
as §3

The test system of data set [22] is K562. In words: Induction of apoptosis in human K562 cells assessed as late apoptotic cells at 5 nM after 48 hrs by Annexin V-APC/7-AAD staining based flow cytometry (reference value: 5.7%). In kind it is functional.
Data set [23] concerns K562. In words: Cell cycle arrest in human K562 cells assessed as accumulation at G2/M phase at 10 nM after 48 hrs by propidium iodide staining based flow cytometry. In kind it is functional. The essentials:
as §3

Data set [24] concerns MDA-MB-231. The experiment in a line: Antiproliferative activity against human MDA-MB-231 cells after 72 hrs by MTT assay. In kind it is functional, cell-based. The note with it: MDA-MB-231, 72 h. The essentials: as §2
Data set [25] deals with H22. In words: Antitumor activity against […] cells xenografted in ICR mouse assessed as reduction in tumor weight at 15 mg/kg, iv qd for 21 consecutive days. The format is functional. Also noted: scale not given: the % may be the effect or the level left. The essentials:
as §4

Data set [26] has as its system K562. In words: Induction of apoptosis in human K562 cells assessed as late apoptotic cells at 20 nM after 48 hrs by Annexin V-APC/7-AAD staining based flow cytometry (reference value: 5.7%). In kind it is functional.
Data set [27] has as its system H22. The experiment in a line: Antiproliferative activity against […] cells after 72 hrs by MTT assay. In kind it is functional, cell-based. The conditions noted are these: Mus musculus, H22, 72 h. An outline of the steps:
as §2

The subject of data set [28] is HUVEC. In words: Antimigratory activity in HUVEC after 24 hrs by wound healing based phase contrast microscopy. The format is functional, cell-based. The conditions noted are these: Homo sapiens. An outline of the steps:
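Confluent HUVEC monolayer scraped to make a wound. Cells exposed to test agent and migration into the scraped area followed over 24 h.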

Data set [29] has as its system HUVEC. The experiment in a line: Antivascular activity against HUVEC assessed as reduction in capillary like tube formation up to 20 nM after 6 hrs by inverted microscopic based matrigel method. The note with it: Homo sapiens. In kind it is functional, cell-based. An outline of the steps: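 HUVECs seeded on matrigel to form capillary-like tubules, then exposed to 0, 5, 10 or 20 nM for 6 h. Disruption of tube networks scored.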

The test system of data set [30] is H22. In words: Antitumor activity against […] cells xenografted in ICR mouse assessed as reduction in tumor weight at 8 mg/kg, iv per 2 days for 21 consecutive days. In kind it is functional. Also noted: scale not given: the % may be the effect or the level left. An outline of the steps:
as §4

For data set [31], the system named is Mus musculus. In words: Toxicity in ICR mouse xenografted with […] cells assessed as decrease in body weight at 8 mg/kg, iv per 2 days for 21 consecutive days measured every 2 days. In kind it is organism-based. The note with it: in vivo, 48 h. The essentials:
as §4

In general, IC50 refers to the point on the concentration scale where inhibition reaches its midpoint. A word on the inhibition: it is the change of the read-out against control, counted positive when it falls.

Activity calls are given as the source filed them. The rule behind the calls is not given here.

In the case of `COc1ccc2c(c1O)COCC2c1cc(OC)c(OC)c(OC)c1` (racemic), the Activity is 55.1% in data set [1]; 29% in [3]; 26.7% in data set [5]; 29% in data set [6]; 17.5% in [7]; 54.1% in [8]. For the same compound, the Activity in [9] was 62.3%; in data set [10], 12.7%; in data set [13] it was “Dose-dependent effect”; in data set [14] it was “Non-Toxic”; in data set [18] it was 13.7%; in [20], “Dose-dependent effect”. Besides, the Activity in data set [21] was 22.4%; in [22], 13.7%; in data set [23], 19.5%; in data set [25], 46.5%; in data set [26] it was 54.1%; in [28] it was “Dose-dependent effect”. Also, the IC50 in data set [2] was 30 nM; in data set [11], 10 nM; in [12], 95 nM; in [15], 3.1 µM; in [16], 0.015 µM; in data set [19], 25 nM. In addition, the IC50 in data set [24] turned out to be 22 nM; in [27], 11 nM. For the same compound, the inhibition in data set [4] came out at 76.4%; in data set [17] it was 89.6%. For the same compound, the outcome in data set [29] was Active.
Consider `COc1ccc2c(c1O)COC=C2c1cc(OC)c(OC)c(OC)c1`, for which the IC50 in data set [2] stood at 25 nM; in data set [11], 19 nM; in [12], 138 nM; in data set [15] it was 4.2 µM; in [16], 0.026 µM; in data set [19], 16 nM. Besides, the IC50 in data set [24] was found to be 28 nM; in data set [27] it was 10 nM.
Consider `COc1cc2c(cc1O)C(c1cc(OC)c(OC)c(OC)c1)=COC2`, for which the IC50 in data set [16] is over 10 µM.
Consider `COc1ccc2c(c1O)COC[C@H]2c1cc(OC)c(OC)c(OC)c1`, for which the IC50 was 940 nM in [2]; 460 nM in data set [11]; 900 nM in data set [12]; 4.3 µM in data set [15]; 870 nM in data set [19]; 900 nM in [24]. The compound also yielded an IC50 in [27] of 800 nM.
Turning to `COc1ccc2c(c1O)COC(C)C2=O` (centres undefined), the IC50 in [2] stood at 35200 nM; in data set [11], 20500 nM; in data set [12], 22200 nM; in [15] it was 10.6 µM; in data set [16], 23.7 µM; in data set [19] it was 25100 nM. Further, the 50% inhibitory concentration (IC50) worked out at 30200 nM in [24] and 18200 nM in [27].
In data set [16], `COc1cc2c(cc1O)C(c1cc(OC)c(OC)c(OC)c1)COC2` (centres undefined) showed a half-maximal inhibitory concentration (IC50) of over 10 µM.
Turning to `COc1ccc2c(c1O)COC[C@@H]2c1cc(OC)c(OC)c(OC)c1`, the IC50 stood at 12 nM in [2]; 8 nM in [11]; 58 nM in [12]; 2.5 µM in data set [15]; 12 nM in [19]; 11 nM in [24]. For the same compound, inhibition in data set [27] was half-maximal at 8 nM (IC50). Moreover, the inhibition in data set [4] is 79.4%; in data set [17], 92.6%.
With `COc1ccc(/C=C\c2cc(OC)c(OC)c(OC)c2)cc1O` [COMBRETASTATIN A4], the IC50 is 15 nM in data set [2]; 15 nM in data set [11]; 95 nM in data set [12]; 2.5 µM in [15]; 12 nM in data set [19]; 15 nM in data set [24]. Besides, it took 8 nM to reach half-maximal inhibition in data set [27] (IC50). The Activity in [9] turned out to be 55.3%; in [25], 44.8%.
Consider `CC(=O)O[C@H]1C(=O)[C@@]2(C)[C@H]([C@H](OC(=O)c3ccccc3)[C@]3(O)C[C@H](OC(=O)[C@H](O)[C@@H](NC(=O)c4ccccc4)c4ccccc4)C(C)=C1C3(C)C)[C@]1(OC(C)=O)CO[C@@H]1C[C@@H]2O` [PACLITAXEL], for which the Activity in data set [30] is listed as 72.1%; in [31], “Toxic”.

The record behind these values is ChEMBL document CHEMBL4266000, “Discovery of Novel 4-Arylisochromenes as Anticancer Agents Inhibiting Tubulin Polymerization” (ACS Med Chem Lett, 2018).
